In ChEMBL document CHEMBL4152263, “Novel anticancer hybrids from diazen-1-ium-1,2-diolate nitric oxide donor and ROS inducer plumbagin: Design, synthesis and biological evaluations” (Eur J Med Chem, 2018):
Activity calls are given as the source filed them. The rule behind the calls is not given here.

Columns and labels:
[1] = tested on: MDA-MB-231; assay: Cytotoxicity against human MDA-MB-231 cells assessed as growth inhibition at 10 uM after 48 hrs by MTT assay relative to control; format: functional; details: MDA-MB-231, 48 h, read-out: GI
Procedure, shortened: (§1)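 Single-concentration MTT screen. Cells were seeded, allowed to adhere for 24 h, and exposed to compound for 48 h. MTT (5 mg/mL) was added for the last 4 h, then DMSO, with absorbance read at 570 nm. Result is inhibition rate (%) at the stated concentration; mean of three independent experiments.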

[2] = tested on: A549; assay: Cytotoxicity against human A549 cells assessed as growth inhibition at 10 uM after 48 hrs by MTT assay relative to control; format: functional; details: A549, 48 h, read-out: GI; procedure, shortened: as §1
[3] = tested on: HepG2; assay: Cytotoxicity against human HepG2 cells assessed as growth inhibition at 10 uM after 48 hrs by MTT assay relative to control; format: functional; details: HepG2, 48 h, read-out: GI; procedure, shortened: as §1
[4] = tested on: MDA-MB-231; assay: Cytotoxicity against human MDA-MB-231 cells assessed as growth inhibition after 48 hrs by MTT assay; format: functional, cell-based; details: MDA-MB-231, 48 h
Procedure, shortened: (§2)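 Cells seeded at 5.0 × 10^4/ml and left 24 h to adhere, then exposed to a range of test-compound concentrations for 44 h. MTT (5 mg/mL) was added for a further 4 h at 37 °C. Supernatant was removed, DMSO added, and OD read at 570 nm. IC50 after 48 h total exposure; mean ± SD, n = 3.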

[5] = tested on: HepG2; assay: Cytotoxicity against human HepG2 cells assessed as growth inhibition after 48 hrs by MTT assay; format: functional, cell-based; details: HepG2, 48 h; procedure, shortened: as §2
[6] = tested on: A549; assay: Cytotoxicity against human A549 cells assessed as growth inhibition after 48 hrs by MTT assay; format: functional, cell-based; details: A549, 48 h; procedure, shortened: as §2
[7] = tested on: HCT-116; assay: Cytotoxicity against human HCT116 cells assessed as growth inhibition after 48 hrs by MTT assay; format: functional, cell-based; details: HCT-116, 48 h; procedure, shortened: as §2
[8] = tested on: HK-2; assay: Cytotoxicity against human HK2 cells assessed as growth inhibition after 48 hrs by MTT assay; format: cell-based; details: HK-2, 48 h; procedure, shortened: as §2
[9] = tested on: WRL68; assay: Cytotoxicity against human WRL68 cells assessed as growth inhibition after 48 hrs by MTT assay; format: cell-based; details: WRL68, 48 h; procedure, shortened: as §2
[10] = tested on: A549; assay: Induction of reactive oxygen species formation in human A549 cells at 5 uM after 24 hrs by DCFH-DA probe-based flow cytometric analysis relative to control; format: functional
[11] = tested on: MDA-MB-231; assay: Cytotoxicity against human MDA-MB-231 cells assessed as growth inhibition at 40 uM after 48 hrs by MTT assay relative to control; format: functional; details: MDA-MB-231, 48 h, read-out: GI; procedure, shortened: as §1
[12] = tested on: HepG2; assay: Cytotoxicity against human HepG2 cells assessed as growth inhibition at 40 uM after 48 hrs by MTT assay relative to control; format: functional; details: HepG2, 48 h, read-out: GI; procedure, shortened: as §1
[13] = tested on: A549; assay: Cytotoxicity against human A549 cells assessed as growth inhibition at 40 uM after 48 hrs by MTT assay relative to control; format: functional; details: A549, 48 h, read-out: GI; procedure, shortened: as §1
[14] = tested on: MDA-MB-231; assay: Cytotoxicity against human MDA-MB-231 cells assessed as growth inhibition at 20 uM after 48 hrs by MTT assay relative to control; format: functional; details: MDA-MB-231, 48 h, read-out: GI; procedure, shortened: as §1
[15] = tested on: HepG2; assay: Cytotoxicity against human HepG2 cells assessed as growth inhibition at 20 uM after 48 hrs by MTT assay relative to control; format: functional; details: HepG2, 48 h, read-out: GI; procedure, shortened: as §1
[16] = tested on: A549; assay: Cytotoxicity against human A549 cells assessed as growth inhibition at 20 uM after 48 hrs by MTT assay relative to control; format: functional; details: A549, 48 h, read-out: GI; procedure, shortened: as §1
[17] = Drug metabolism in human A549 cells assessed as nitric oxide production at 5 uM after 24 hrs by Griess assay; format: ADME, cell-based; details: a549, 24 h
Procedure, shortened: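 A549 cells were plated at 5.0 × 10^4/ml and treated in triplicate with compound at 5 μM for varying times up to 24 h. NO release was quantified as nitrite plus nitrate by Griess assay (commercial kit); mean ± SD, n = 3.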

[18] = Drug metabolism in human A549 cells assessed as nitric oxide production at 5 uM after 24 hrs in presence of nitric oxide scavenger carboxy-PTIO by Griess assay; format: ADME, cell-based; details: a549, 24 h
Procedure, shortened: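 A549 cells were pre-incubated with the NO scavenger carboxy-PTIO (50 μM) for 1 h, then treated with compound (5 μM) for 24 h. Proliferation was read by MTT and NO by Griess assay (nitrite/nitrate); mean ± SD of three independent experiments.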

[19] = tested on: A549; assay: Cytotoxicity against human A549 cells assessed as growth inhibition at 5 uM after 24 hrs in presence of nitric oxide scavenger carboxy-PTIO by MTT assay
[20] = tested on: A549; assay: Induction of apoptosis in human A549 cells assessed as early apoptotic cells at 1 uM after 24 hrs by FITC-annexin V/propidium iodide staining-based flow cytometric analysis (reference value: 1.87%); format: functional
[21] = tested on: A549; assay: Induction of apoptosis in human A549 cells assessed as late apoptotic cells at 1 uM after 24 hrs by FITC-annexin V/propidium iodide staining-based flow cytometric analysis (reference value: 0.36%); format: functional
[22] = tested on: A549; assay: Induction of apoptosis in human A549 cells assessed as necrotic cells at 1 uM after 24 hrs by FITC-annexin V/propidium iodide staining-based flow cytometric analysis (reference value: 0.055%); format: functional
[23] = tested on: A549; assay: Induction of apoptosis in human A549 cells assessed as viable cells at 1 uM after 24 hrs by FITC-annexin V/propidium iodide staining-based flow cytometric analysis (reference value: 97.7%); format: functional; details: A549, 24 h, read-out: Activity
[24] = tested on: A549; assay: Induction of apoptosis in human A549 cells assessed as early apoptotic cells at 2 uM after 24 hrs by FITC-annexin V/propidium iodide staining-based flow cytometric analysis (reference value: 1.87%); format: functional
[25] = tested on: A549; assay: Induction of apoptosis in human A549 cells assessed as late apoptotic cells at 2 uM after 24 hrs by FITC-annexin V/propidium iodide staining-based flow cytometric analysis (reference value: 0.36%); format: functional
[26] = tested on: A549; assay: Induction of apoptosis in human A549 cells assessed as necrotic cells at 2 uM after 24 hrs by FITC-annexin V/propidium iodide staining-based flow cytometric analysis (reference value: 0.055%); format: functional
[27] = tested on: A549; assay: Induction of apoptosis in human A549 cells assessed as viable cells at 2 uM after 24 hrs by FITC-annexin V/propidium iodide staining-based flow cytometric analysis (reference value: 97.7%); format: functional; details: A549, 24 h, read-out: Activity
[28] = tested on: A549; assay: Induction of apoptosis in human A549 cells assessed as early apoptotic cells at 4 uM after 24 hrs by FITC-annexin V/propidium iodide staining-based flow cytometric analysis (reference value: 1.87%); format: functional
[29] = tested on: A549; assay: Induction of apoptosis in human A549 cells assessed as late apoptotic cells at 4 uM after 24 hrs by FITC-annexin V/propidium iodide staining-based flow cytometric analysis (reference value: 0.36%); format: functional
[30] = tested on: A549; assay: Induction of apoptosis in human A549 cells assessed as necrotic cells at 4 uM after 24 hrs by FITC-annexin V/propidium iodide staining-based flow cytometric analysis (reference value: 0.055%); format: functional
[31] = tested on: A549; assay: Induction of apoptosis in human A549 cells assessed as viable cells at 4 uM after 24 hrs by FITC-annexin V/propidium iodide staining-based flow cytometric analysis (reference value: 97.7%); format: functional; details: A549, 24 h, read-out: Activity
[32] = tested on: A549; assay: Induction of apoptosis in human A549 cells assessed as increase in late apoptotic cells after 24 hrs by FITC-annexin V/propidium iodide staining-based flow cytometric analysis; format: functional, cell-based

Structure (SMILES)	inhibition of growth at 10 µM [1] [%]	inhibition of growth at 10 µM [2] [%]	inhibition of growth at 10 µM [3] [%]	IC50 [4] [µM]	IC50 [5] [µM]	IC50 [6] [µM]	IC50 [7] [µM]	IC50 [8] [µM]	IC50 [9] [µM]	other results
CC1=C(CCC(=O)OCO/[N+]([O-])=N/N2CCCC2)C(=O)c2c(O)cccc2C1=O	31.6	32.9	29.8	15.2	17.8	16.4	17.2	25.6	19.5	
CC1=C(CCC(=O)OCCCCO/[N+]([O-])=N/N2CCOCC2)C(=O)c2c(O)cccc2C1=O	29.4	24.4	28.8							
CC1=CC(=O)c2c(O)cccc2C1=O [PLUMBAGIN]	73.8	60.7	58.9	6.5	9.17	8.9	9.8	23.6	15.4	fold change (FC) [10]: 1.34
CC1=C(CCC(=O)OCCO/[N+]([O-])=N/N2CCOCC2)C(=O)c2c(O)cccc2C1=O	35.7	30.3	32.5							
CC1=C(CCCC(=O)OCO/[N+]([O-])=N/N2CCCC2)C(=O)c2c(O)cccc2C1=O	70.8	65.6	69.7	6.97	7.12	9.24	9.32	18.1	16.6	
CC1=C(CCC(=O)O)C(=O)c2c(O)cccc2C1=O										inhibition of growth at 40 µM [11]: 8.7%; inhibition of growth at 40 µM [12]: 25.3%; inhibition of growth at 40 µM [13]: 12.3%
CC1=C(CCCC(=O)OCCCCO/[N+]([O-])=N/N2CCOCC2)C(=O)c2c(O)cccc2C1=O	30.6	38.2	32.2							
CC1=C(CCC(=O)OCO/[N+]([O-])=N/N2CCCCC2)C(=O)c2c(O)cccc2C1=O	40.1	45	35.1	11.7	14.4	10.8	20.2	27.7	28.2	
CC1=C(CCCC(=O)O)C(=O)c2c(O)cccc2C1=O										inhibition of growth at 20 µM [14]: 9.9%; inhibition of growth at 20 µM [15]: 28.6%; inhibition of growth at 20 µM [16]: 8.5%
CC1=C(CCCC(=O)OCO/[N+]([O-])=N/N2CCCCC2)C(=O)c2c(O)cccc2C1=O	83.6	86.7	80.3	4.92	6.68	4.27	5.26	17.7	> 40	Drug metabolism [17]: Metabolite_Detected; Drug metabolism [18]: Metabolite_Notdetected; growth inhibition (GI) [19]: inactive
[O-]/[N+](=N\OCCl)N1CCOCC1	13.3	19.1	16.4							
CC1=C(CCCC(=O)OCCCO/[N+]([O-])=N/N2CCOCC2)C(=O)c2c(O)cccc2C1=O	9.5	11.3	8.2							
CC1=C(CCC(=O)OCCCO/[N+]([O-])=N/N2CCOCC2)C(=O)c2c(O)cccc2C1=O	28.6	26.9	28							
CC1=C(CCC(=O)OCO/[N+]([O-])=N/N2CCOCC2)C(=O)c2c(O)cccc2C1=O	37.2	40.3	31.3	13.5	16.5	12.3	15.6	24.6	19.3	
[O-]/[N+](=N\OCCl)N1CCCCC1	11.4	10.8	17.6							
CC1=C(CCCC(=O)OCCO/[N+]([O-])=N/N2CCOCC2)C(=O)c2c(O)cccc2C1=O	26.2	23.7	25							
CC1=C(CCCC(=O)OCO/[N+]([O-])=N/N2CCOCC2)C(=O)c2c(O)cccc2C1=O	88.3	91.2	75.4	4.12	5.52	3.48	4.21	23.5	> 40	Drug metabolism [17]: Metabolite_Detected; Drug metabolism [18]: Metabolite_Notdetected; fold change (FC) [10]: 1.64; Activity [20]: 2.09%; Activity [21]: 4.18%; Activity [22]: 1.56%; viability at 1 µM [23]: 92.2%; Activity [24]: 3.74%; Activity [25]: 10.1%; Activity [26]: 6.53%; viability at 2 µM [27]: 79.6%; Activity [28]: 6.93%; Activity [29]: 30.3%; Activity [30]: 17.3%; viability at 4 µM [31]: 45.4%; Activity [32]: Dose-dependent effect; growth inhibition (GI) [19]: inactive
